Key:
[1] = Cytotoxicity against HEL cells assessed as alteration of cell morphology after 3 days by microscopic method; format: toxicity, cell-based; conditions: human
Summary of the method: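 HEL cultures were exposed to compound at varying concentrations. Cytotoxicity was recorded as the minimum cytotoxic concentration, the lowest concentration giving a microscopically detectable alteration of cell morphology.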

Human alphaherpesvirus 2 = assay: Antiviral activity against Herpes simplex virus 2 G infected in HEL cells assessed as inhibition of virus plaque formation; format: functional, cell-based; conditions: Human alphaherpesvirus 2, strain G
Human alphaherpesvirus 1 [2] = assay: Antiviral activity against thymidine kinase-deficient acyclovir-resistant Herpes simplex virus 1 KOS infected in HEL cells assessed as inhibition of virus plaque formation; format: functional, cell-based; conditions: Human alphaherpesvirus 1, KOS
Human alphaherpesvirus 3 [3] = assay: Antiviral activity against thymidine Kinase expressing Varicella-Zoster virus OKA infected in HEL cells assessed as inhibition of virus plaque formation; format: functional, cell-based; conditions: Human alphaherpesvirus 3, OKA
Summary of the method: (§1)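 Confluent HEL cell monolayers were infected with 20 PFU of VZV and incubated with varying compound concentrations. Plaques were scored once plaque formation was complete in untreated infected controls.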

[4] = Cytotoxicity against HEL cells assessed as growth inhibition after 3 days by coulter counter method; format: toxicity, cell-based; conditions: human; for CC50: hel, 72 h; for CC50 at 72 h: HEL cells
Summary of the method: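 HEL cells were seeded at 5×10^3 cells/well and allowed to grow for 24 h. Medium with varying compound concentrations was then added, and cells were incubated for 3 days at 37 °C before counting with a Coulter counter.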

Human alphaherpesvirus 1 [5] = assay: Antiviral activity against Herpes simplex virus 1 KOS infected in HEL cells assessed as inhibition of virus plaque formation; format: functional, cell-based; conditions: Human alphaherpesvirus 1, KOS
Human betaherpesvirus 5 [6] = assay: Antiviral activity against Human cytomegalovirus Davis infected in HEL cells assessed as inhibition of virus plaque formation; format: functional, cell-based; conditions: Human betaherpesvirus 5, Davis
Human alphaherpesvirus 3 [7] = assay: Antiviral activity against thymidine kinase deficient Varicella-Zoster virus 07-1 infected in HEL cells assessed as inhibition of virus plaque formation; format: functional, cell-based; conditions: Human alphaherpesvirus 3, 07-1, HEL
Summary of the method: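 Confluent HEL fibroblast monolayers were infected with 20 PFU of TK⁻ VZV strain 07-1 and incubated with varying compound concentrations. Plaques were recorded once plaque formation reached completion in untreated infected controls.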

Human betaherpesvirus 5 [8] = assay: Antiviral activity against Human cytomegalovirus AD169 infected in HEL cells assessed as inhibition of virus plaque formation; format: functional, cell-based; conditions: Human betaherpesvirus 5, AD169, HEL
Human alphaherpesvirus 3 [9] = assay: Antiviral activity against thymidine kinase deficient Varicella-Zoster virus YS-R infected in HEL cells assessed as inhibition of virus plaque formation; format: functional, cell-based; conditions: Human alphaherpesvirus 3, YS-R; summary of the method: as §1

SMILES | MCC at 72 h [1] | EC50 (Human alphaherpesvirus 2) | EC50 (Human alphaherpesvirus 1 [2]) | EC50 (Human alphaherpesvirus 3 [3]) | CC50 [4] | EC50 (Human alphaherpesvirus 1 [5]) | EC50 (Human betaherpesvirus 5 [6]) | EC50 (Human alphaherpesvirus 3 [7]) | EC50 (Human betaherpesvirus 5 [8]) | EC50 (Human alphaherpesvirus 3 [9]) | CC50 at 72 h [4]
Nc1nc(O)c2ncn(COC(CO)CO)c2n1 [GANCICLOVIR] | > 100 µM |  |  |  |  |  |  |  |  |  | 
c1ccc(-c2ccc(Cn3cc(CN4CCCCC4)c4ccccc43)cc2)cc1 | 20 µM | > 20 µM | > 20 µM | > 4 µM | 6.9 µM | > 20 µM | > 4 µM | > 4 µM |  |  | 
COc1ccc(CNCCc2cn(C)c3ccccc23)cc1 | 100 µM | > 20 µM | > 20 µM | > 20 µM | 28 µM | > 20 µM | > 20 µM | > 20 µM | > 20 µM |  | 
COC(=O)c1ccc(CNCCc2cn(Cc3ccc(-c4ccccc4)cc3)c3ccccc23)cc1 | 20 µM | > 100 µM | > 100 µM |  | 7.3 µM | > 100 µM | > 4 µM | > 4 µM | > 4 µM | > 4 µM | 
Cn1cc(CCNCc2ccc(Cl)cc2)c2ccccc21 | 20 µM | > 20 µM | > 20 µM | > 4 µM | 22 µM | > 20 µM | > 20 µM | > 4 µM | > 20 µM |  | 
CC(=O)N(CCc1cn(C)c2ccccc12)Cc1cccc2ccccc12 | 100 µM |  |  | > 20 µM |  |  |  | > 20 µM |  |  | 
Cn1cc(CCN(CCc2ccc(-c3ccccc3)cc2)C(=O)c2ccccc2)c2ccccc21 | > 100 µM |  |  | 20 µM |  |  |  | 20 µM |  |  | 
Cn1cc(CCNc2ccc3ccccc3c2)c2ccccc21 | > 100 µM | > 100 µM | > 100 µM | > 100 µM | 41 µM | > 100 µM | 100 µM | > 100 µM | 76 µM |  | 
CC(=O)N(CCc1cn(C)c2ccccc12)c1ccc2ccccc2c1 | 20 µM |  |  | > 4 µM |  |  |  | > 4 µM |  |  | 
Cn1cc(CCN(CCc2ccc(-c3ccccc3)cc2)C(=O)C2CCCCC2)c2ccccc21 | 20 µM |  |  | > 4 µM |  |  |  | > 4 µM |  |  | 
Cn1cc(CCN(CCc2ccc(-c3ccccc3)cc2)C(=O)OC(C)(C)C)c2ccccc21 | 20 µM |  |  | > 4 µM |  |  |  | > 4 µM |  |  | 
Cn1cc(CCN(CCc2ccc(-c3ccccc3)cc2)C(=O)CCN2CCOCC2)c2ccccc21 | 20 µM |  |  | > 4 µM |  |  |  | > 4 µM |  |  | 
CC(=O)N(CCc1cn(C)c2ccccc12)Cc1ccc(Oc2ccccc2)cc1 | 20 µM |  |  | > 4 µM |  |  |  | > 4 µM |  |  | 
Nc1nc2c(ncn2COCCO)c(=O)[nH]1 [ACYCLOVIR] | 250 to 440 µM |  |  |  |  |  |  |  |  |  | 191 to 224 µM
CC(=O)N(CCc1cn(C)c2ccccc12)Cc1ccc(-c2ccccc2)cc1 | 100 µM |  |  | > 20 µM |  |  |  | > 20 µM |  |  | 
CCCn1cc(C(=O)c2ccc(Cl)cc2)c2ccccc21 | > 100 µM | > 100 µM | > 100 µM | > 100 µM | > 100 µM | > 100 µM | > 100 µM | > 100 µM |  |  | 
CC(=O)N(CCc1cn(C)c2ccccc12)Cc1ccc2ccccc2c1 | 20 µM |  |  | > 4 µM |  |  |  | > 4 µM |  |  | 
CCCn1cc(CN2CCCCC2)c2cc(CNc3ccc(Cl)cc3)ccc21 | 20 µM | > 20 µM | > 20 µM | > 4 µM | 15 µM | > 20 µM | > 4 µM | > 4 µM |  |  | 
CCCn1cc(CNCCc2ccc(-c3ccccc3)cc2)c2cc(CNc3ccc(Cl)cc3)ccc21 | 20 µM | > 4 µM | > 4 µM | > 4 µM | 9.7 µM | > 4 µM | > 4 µM | > 4 µM |  |  | 
Nc1ccn(C[C@@H](CO)OCP(=O)(O)O)c(=O)n1 [CIDOFOVIR] | > 250 µM | 0.7 µM |  |  |  | 0.4 µM |  |  |  |  | 
CCCn1cc(CNCCc2ccc(-c3ccccc3)cc2)c2ccccc21 | 4 µM | > 100 µM | > 100 µM | > 0.8 µM | 1.7 µM | > 100 µM | > 0.16 µM | > 0.8 µM |  |  | 
CCCn1cc(CN2CCCCC2)c2cc(NC(=O)c3ccccc3)ccc21 | 100 µM | > 100 µM | > 100 µM | > 20 µM | 31 µM | > 100 µM | > 20 µM | > 20 µM |  |  | 
CC(=O)N(CCc1ccc(-c2ccccc2)cc1)CCc1cn(C)c2ccccc12 | 20 to 35 µM | > 100 µM | > 100 µM | 2.5 to 3.6 µM | 31 to 39 µM | > 100 µM | > 4 µM | 1.7 to 3.1 µM |  | 2.1 µM | 
Cn1cc(CCNCCc2ccc(-c3ccccc3)cc2)c2ccccc21 | > 4 µM | > 100 µM | > 100 µM |  | 20 µM | > 100 µM | > 4 µM | > 4 µM | > 4 µM |  | 
O=c1[nH]c(=O)n([C@H]2C[C@H](O)[C@@H](CO)O2)cc1/C=C/Br [BRIVUDINE] | 250 to 300 µM | 96 µM |  | 0.019 to 0.035 µM |  |  |  | 33 to 143 µM |  |  | 160 to 300 µM
CCCn1cc(CN2CCCCC2)c2ccccc21 | > 100 µM | > 100 µM | > 100 µM | > 100 µM | > 100 µM | > 100 µM | > 4 µM | > 100 µM | > 4 µM |  | 
CC(=O)N(CCc1cn(C)c2ccccc12)c1cccc2ccccc12 | 100 µM |  |  | > 20 µM |  |  |  | > 20 µM |  |  | 

Reference: ChEMBL document CHEMBL3877247, “Identification of an indol-based derivative as potent and selective varicella zoster virus (VZV) inhibitor” (Eur J Med Chem, 2016)
